Reference: ChEMBL document CHEMBL4145473, “Substituted tetrahydroisoquinolines: synthesis, characterization, antitumor activity and other biological properties” (Eur J Med Chem, 2018)
Calls of active or inactive are those of the source. No cut-off for these calls is given here.

Legend:
L1210 [1] = test: Cytotoxicity against mouse L1210 cells after 48 hrs by coulter counter method; format: functional, cell-based; details: L1210, 48 h
How it was run: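 L1210 cells in RPMI 1640 with 2 mM L-glutamine, penicillin, streptomycin and 20% heat-inactivated horse serum at 37 °C, 5% CO2. Drugs added in DMSO (0.5% final) to exponentially growing cells seeded at 0.8 × 10^5 cells/mL. Cells counted in triplicate after 48 h by Coulter counter. IC50 taken from probit regression of percent growth inhibition against log dose.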

L1210 [2] = test: Cell cycle arrest in mouse L1210 cells assessed accumulation of cells at G2/M phase at 50 uM after 21 hrs by propidium iodide staining-based flow cytometric analysis; format: functional
How it was run: (§1)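 L1210 leukemia cells in RPMI 1640 with 2 mM L-glutamine, penicillin, streptomycin and 20% heat-inactivated horse serum, exposed to several drug concentrations for 21 h at 37 °C, 5% CO2. Cells fixed in 70% ethanol, washed, then stained 30 min at room temperature in PBS containing RNAse and propidium iodide. Flow cytometry; result given as percentage of cells in each cell-cycle phase.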

L1210 [3] = test: Cell cycle arrest in mouse L1210 cells assessed accumulation of cells at G1 phase at 25 uM after 21 hrs by propidium iodide staining-based flow cytometric analysis; format: functional; how it was run: as §1
[4] = target: GTPase KRas (Homo sapiens) (UniProt P01116); test: Inhibition of KRas in human HCT cells at 0.2 uM relative to control; format: cell-based
Sequence of GTPase KRas (Homo sapiens) (P01116 whole entry, looked up): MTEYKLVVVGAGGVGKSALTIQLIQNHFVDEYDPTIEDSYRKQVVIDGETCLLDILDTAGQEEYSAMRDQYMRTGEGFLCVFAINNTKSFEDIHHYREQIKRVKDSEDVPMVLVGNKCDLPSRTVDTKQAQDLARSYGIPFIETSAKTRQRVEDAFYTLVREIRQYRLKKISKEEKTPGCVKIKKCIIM

[5] = target: GTPase KRas (Homo sapiens) (UniProt P01116); test: Inhibition of KRas in human HCT cells at 2 uM relative to control; format: cell-based
[6] = target: GTPase KRas (Homo sapiens) (UniProt P01116); test: Inhibition of KRas in human HCT cells at 20 uM relative to control; format: cell-based
[7] = target: GTPase KRas (Homo sapiens) (UniProt P01116); test: Inhibition of KRas in human RKO cells at 0.2 uM relative to control; format: cell-based
[8] = target: GTPase KRas (Homo sapiens) (UniProt P01116); test: Inhibition of KRas in human RKO cells at 2 uM relative to control; format: cell-based
[9] = target: GTPase KRas (Homo sapiens) (UniProt P01116); test: Inhibition of KRas in human RKO cells at 20 uM relative to control; format: cell-based
[10] = target: GTPase KRas (Homo sapiens) (UniProt P01116); test: Inhibition of KRas in human Colon 320 cells at 0.2 uM relative to control; format: cell-based
[11] = target: GTPase KRas (Homo sapiens) (UniProt P01116); test: Inhibition of KRas in human Colon 320 cells at 2 uM relative to control; format: cell-based
[12] = target: GTPase KRas (Homo sapiens) (UniProt P01116); test: Inhibition of KRas in human Colon 320 cells at 20 uM relative to control; format: cell-based
[13] = target: GTPase KRas (Homo sapiens) (UniProt P01116); test: Inhibition of KRas in human SNU-C1 cells at 0.2 uM relative to control; format: cell-based
[14] = target: GTPase KRas (Homo sapiens) (UniProt P01116); test: Inhibition of KRas in human SNU-C1 cells at 2 uM relative to control; format: cell-based
[15] = target: GTPase KRas (Homo sapiens) (UniProt P01116); test: Inhibition of KRas in human SNU-C1 cells at 20 uM relative to control; format: cell-based
L1210 [16] = test: Cell cycle arrest in mouse L1210 cells assessed accumulation of cells at G1 phase at 100 uM after 21 hrs by propidium iodide staining-based flow cytometric analysis; format: functional; how it was run: as §1
L1210 [17] = test: Cell cycle arrest in mouse L1210 cells assessed accumulation of cells at 8N phase at 5 uM after 21 hrs by propidium iodide staining-based flow cytometric analysis relative to control; format: functional; how it was run: as §1
L1210 [18] = test: Cell cycle arrest in mouse L1210 cells assessed accumulation of cells at 8N phase at 10 uM after 21 hrs by propidium iodide staining-based flow cytometric analysis relative to control; format: functional; how it was run: as §1
L1210 [19] = test: Cell cycle arrest in mouse L1210 cells assessed accumulation of cells at G2/M phase at 100 uM after 21 hrs by propidium iodide staining-based flow cytometric analysis; format: functional; how it was run: as §1

COC(=O)CCCCCN1CCc2cc3c(cc2C1c1ccncc1)OCCO3 (stereo not drawn)
IC50 (L1210 [1]): > 10 µM

COc1cc2c(c3c1c(=O)c1ccccc1n3C)C=CC(C)(C)O2 [ACRONINE]
IC50 (L1210 [1]): 21 µM
Activity (L1210 [2]): Active

COc1cc(C2c3cc4c(cc3CCN2CCN(C)C)OCCO4)cc(OC)c1OC (stereo not drawn)
Activity (L1210 [3]): Active
IC50 (L1210 [1]): 3.7 µM

COc1cc(C2c3cc4c(cc3CCN2CCN)OCCO4)cc(OC)c1OC (stereo not drawn)
Activity (L1210 [3]): Active
IC50 (L1210 [1]): 2 µM
inhibition [4]: 0%
inhibition [5]: 16.2%
inhibition [6]: 56.9%
inhibition [7]: 0%
inhibition [8]: 10.1%
inhibition [9]: 92.7%
inhibition [10]: 0%
inhibition [11]: 20.1%
inhibition [12]: 85.3%
inhibition [13]: 12.2%
inhibition [14]: 2.4%
inhibition [15]: 57.1%

COc1cc2c(cc1OC)C(c1cc(OC)c(OC)c(OC)c1)N(CCO)CC2 (stereo not drawn)
IC50 (L1210 [1]): 23.4 µM

CCOC(=O)N1CCc2cc3c(cc2C1c1ccncc1)OCCO3 (stereo not drawn)
IC50 (L1210 [1]): > 10 µM

COc1cc(C2c3cc4c(cc3CCN2CC#N)OCCO4)cc(OC)c1OC (stereo not drawn)
IC50 (L1210 [1]): 4.2 µM
inhibition [4]: 12.1%
inhibition [5]: 17%
inhibition [6]: 49.1%
inhibition [7]: 0%
inhibition [8]: 16.3%
inhibition [9]: 79.2%
inhibition [10]: 0%
inhibition [11]: 8.2%
inhibition [12]: 74.7%
inhibition [13]: 10%
inhibition [14]: 6%
inhibition [15]: 59.8%
Activity (L1210 [16]): Active

CCN(CC)CCN1CCc2cc3c(cc2C1c1cc(OC)c(OC)c(OC)c1)OCCO3 (stereo not drawn)
IC50 (L1210 [1]): 4.1 µM

CCOC(=O)CCCCCN1CCc2cc3c(cc2C1c1cc(OC)c(OC)c(OC)c1)OCCO3 (stereo not drawn)
IC50 (L1210 [1]): > 10 µM

COc1cc(C2c3cc4c(cc3CCN2CCO)OCCO4)cc(OC)c1OC (stereo not drawn)
IC50 (L1210 [1]): 2.6 µM
inhibition [4]: 18%
inhibition [5]: 12.1%
inhibition [6]: 46.5%
inhibition [7]: 0%
inhibition [8]: 6.3%
inhibition [9]: 76.7%
inhibition [10]: 12.2%
inhibition [11]: 0%
inhibition [12]: 78.2%
inhibition [13]: 12.3%
inhibition [14]: 11.5%
inhibition [15]: 19.7%
Activity (L1210 [17]): 70%

CCOC(=O)N1CCc2cc3c(cc2C1c1cc(OC)c(OC)c(OC)c1)OCCO3 (stereo not drawn)
IC50 (L1210 [1]): > 10 µM

O=C(O)CCCCCN1CCc2cc3c(cc2C1c1ccncc1)OCCO3 (stereo not drawn)
IC50 (L1210 [1]): > 10 µM

COc1cc2c(cc1OC)C(c1cc(OC)c(OC)c(OC)c1)N(CC(O)CO)CC2 (stereo not drawn)
IC50 (L1210 [1]): 15.3 µM

COc1cc(C2c3cc4c(cc3CCN2c2ccc([N+](=O)[O-])cc2)OCCO4)cc(OC)c1OC (stereo not drawn)
Activity (L1210 [3]): Active
IC50 (L1210 [1]): 4.6 µM
inhibition [4]: 0%
inhibition [5]: 19.3%
inhibition [6]: 55.9%
inhibition [7]: 17.9%
inhibition [8]: 32.9%
inhibition [9]: 70.5%
inhibition [10]: 0%
inhibition [11]: 4%
inhibition [12]: 92.5%
inhibition [13]: 17.7%
inhibition [14]: 35%
inhibition [15]: 42.7%

COc1cc(C2c3cc4c(cc3CCN2CCCCCC(=O)O)OCCO4)cc(OC)c1OC (stereo not drawn)
IC50 (L1210 [1]): 9.4 µM

COc1cc(C2NCCc3cc4c(cc32)OCCO4)cc(OC)c1OC (stereo not drawn)
IC50 (L1210 [1]): 21.1 µM
Activity (L1210 [16]): Active

COc1cc(C2c3cc4c(cc3CCN2c2ccc(C#N)cc2)OCCO4)cc(OC)c1OC (stereo not drawn)
IC50 (L1210 [1]): 3.6 µM
inhibition [4]: 35.9%
inhibition [5]: 16%
inhibition [6]: 45.2%
inhibition [7]: 95.8%
inhibition [8]: 7.7%
inhibition [9]: 66.5%
inhibition [10]: 0%
inhibition [11]: 22.5%
inhibition [12]: 89.9%
inhibition [13]: 6.6%
inhibition [14]: 32.5%
inhibition [15]: 43.5%
Activity (L1210 [18]): 70%

CCOC(CCN1CCc2cc3c(cc2C1c1cc(OC)c(OC)c(OC)c1)OCCO3)OCC (stereo not drawn)
IC50 (L1210 [1]): > 10 µM

COc1cc(-c2nccc3cc4c(cc23)OCCO4)cc(OC)c1OC
IC50 (L1210 [1]): 25.1 µM
Activity (L1210 [19]): Active
